Laboratory results reported in ChEMBL document CHEMBL1121762, “2-(Isoxazolylethenyl)phenoxypropanolamines: a new class of beta-receptor antagonists with antihypertensive activity” (1981).

Assays:
Type in all cases: functional
Rattus norvegicus [1] = experiment: Relative potency required for hypotensive activity in anesthetized rat
Procedure, shortened: (§1)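 Male Sprague-Dawley rats, 230-280 g, anesthetized with urethane 1.78 g/kg ip; groups of two to five. Compound given iv. Mean carotid arterial pressure recorded by transducer. ED20 = dose lowering mean carotid pressure by 20%; 95% confidence limits; relative potency versus labetalol (=1.0).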

Rattus norvegicus [2] = experiment: Relative potency required for inhibition of isoproterenol-induced tachycardia in pithed rat after intravenous administration
Procedure, shortened: (§2)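 Male Sprague-Dawley rats, 200-240 g, anesthetized with amobarbital 120 mg/kg ip, pithed and ventilated via tracheal cannula; groups of two to five. Isoproterenol 0.1 μg/kg iv given before and 5 min after iv compound; heart rate by rate meter. ED50 = dose halving tachycardia; 95% confidence limits; relative potency vs labetalol (=1.0).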

Rattus norvegicus [3] = experiment: Relative potency required for antihypertensive activity in spontaneous hypertensive rats after oral administration
Procedure, shortened: (§3)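 Male SH rats (Okamoto strain), 250-380 g, groups of four to eight, dosed orally. Systolic pressure by tail cuff at 35 °C ambient, before and 2 h after dosing. ED20 = dose lowering systolic pressure 20%, corrected for placebo controls; from log dose vs Δ% regression; relative potency vs labetalol (=1.0).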

Rattus norvegicus [4] = experiment: Dose required for hypotensive activity in anesthetized rat after intravenous administration; procedure, shortened: as §1
Rattus norvegicus [5] = experiment: Dose required for antihypertensive activity in spontaneous hypertensive rats after oral administration; procedure, shortened: as §3
Rattus norvegicus [6] = experiment: Dose required for inhibition of isoproterenol-induced tachycardia in pithed rat after intravenous administration; procedure, shortened: as §2
Rattus norvegicus [7] = organism: Rattus norvegicus; experiment: Relative potency required for inhibition of L-phenylephrine-induced pressor response in pithed rats
Procedure, shortened: (§4)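 Pithed male Sprague-Dawley rats, 200-240 g, amobarbital 120 mg/kg ip, artificially ventilated; three to five per dose. l-Phenylephrine 1.47 μg/kg iv before and 5 min after iv compound; carotid pressure recorded. ED50 = dose halving phenylephrine pressor rise; 95% confidence limits; relative potency vs labetalol (=1.0).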

Rattus norvegicus [8] = experiment: Dose required for inhibition of L-phenylephrine-induced pressor response in pithed rats after intravenous administration; procedure, shortened: as §4
Rattus norvegicus [9] = experiment: Dose of compound required for hypotensive activity in anesthetized rat; procedure, shortened: as §1

Structure (SMILES): COc1ccc(CCC(C)(C)NCC(O)COc2ccccc2/C=C/c2cc(C)no2)cc1 (stereo not given)
- Relative potency (Rattus norvegicus [1]): ~5.2
- Relative potency (Rattus norvegicus [2]): ~0.7
- Relative potency (Rattus norvegicus [3]): ~2.2
- ED20 (Rattus norvegicus [4]): ~1 mg/kg
- ED20 (Rattus norvegicus [5]): ~21.5 mg/kg
- ED50 (Rattus norvegicus [6]): ~0.215 mg/kg

Structure (SMILES): Cc1cc(/C=C/c2ccccc2OCC(O)CNC(C)CCc2ccc(O)cc2)on1 (stereo not given)
- Relative potency (Rattus norvegicus [1]): 10.6
- Relative potency (Rattus norvegicus [2]): 12.7
- Relative potency (Rattus norvegicus [3]): ~1
- ED20 (Rattus norvegicus [4]): 0.49 mg/kg
- ED20 (Rattus norvegicus [5]): ~46.4 mg/kg
- ED50 (Rattus norvegicus [6]): 0.011 mg/kg

Structure (SMILES): Cc1noc(/C=C/c2ccccc2OCC(O)CNC(C)(C)C)c1[N+](=O)[O-] (stereo not given)
- Relative potency (Rattus norvegicus [1]): ~5.2
- Relative potency (Rattus norvegicus [2]): ~2.1
- ED20 (Rattus norvegicus [4]): ~1 mg/kg
- ED20 (Rattus norvegicus [5]): > 21.5 mg/kg
- ED50 (Rattus norvegicus [6]): ~0.0681 mg/kg

Structure (SMILES): Cc1noc(/C=C/c2ccccc2OCC(O)CNC(C)(C)C)c1C (stereo not given)
- Relative potency (Rattus norvegicus [1]): ~7.6
- Relative potency (Rattus norvegicus [2]): ~6.5
- ED20 (Rattus norvegicus [4]): ~0.68 mg/kg
- ED20 (Rattus norvegicus [5]): > 21.5 mg/kg
- ED50 (Rattus norvegicus [6]): ~0.0215 mg/kg

Structure (SMILES): Cc1cc(/C=C/c2ccccc2OCC(O)CNC(C)CCc2ccccc2)on1 (stereo not given)
- Relative potency (Rattus norvegicus [1]): ~5.2
- Relative potency (Rattus norvegicus [2]): ~3
- Relative potency (Rattus norvegicus [3]): ~1
- ED20 (Rattus norvegicus [4]): ~1 mg/kg
- ED20 (Rattus norvegicus [5]): ~46.4 mg/kg
- ED50 (Rattus norvegicus [6]): ~0.0464 mg/kg

Structure (SMILES): COc1ccc(CC(C)NCC(O)COc2ccccc2/C=C/c2cc(C)no2)cc1OC (stereo not given)
- Relative potency (Rattus norvegicus [1]): ~2.4
- Relative potency (Rattus norvegicus [2]): ~3
- ED20 (Rattus norvegicus [4]): ~2.15 mg/kg
- ED20 (Rattus norvegicus [5]): > 21.5 mg/kg
- ED50 (Rattus norvegicus [6]): ~0.464 mg/kg

Structure (SMILES): Cc1cc(/C=C/c2ccccc2OCC(O)CNC(C)C)on1 (stereo not given)
- Relative potency (Rattus norvegicus [1]): 8
- Relative potency (Rattus norvegicus [2]): 23.3
- ED20 (Rattus norvegicus [4]): ~0.65 mg/kg
- ED20 (Rattus norvegicus [5]): > 21.5 mg/kg
- ED50 (Rattus norvegicus [6]): 0.006 mg/kg

Structure (SMILES): Cc1noc(/C=C/c2ccccc2OCC(O)CNC(C)(C)C)c1Cl (stereo not given)
- Relative potency (Rattus norvegicus [1]): ~5.2
- Relative potency (Rattus norvegicus [2]): 10
- ED20 (Rattus norvegicus [4]): ~1 mg/kg
- ED20 (Rattus norvegicus [5]): > 21.5 mg/kg
- ED50 (Rattus norvegicus [6]): 0.014 mg/kg

Structure (SMILES): Cc1cc(/C=C/c2ccccc2OCC(O)CNC(C)(C)CCc2ccc(O)cc2)on1 (stereo not given)
- Relative potency (Rattus norvegicus [1]): ~5.2
- Relative potency (Rattus norvegicus [2]): ~6.5
- Relative potency (Rattus norvegicus [3]): ~2.2
- ED20 (Rattus norvegicus [4]): ~1 mg/kg
- ED20 (Rattus norvegicus [5]): ~21.5 mg/kg
- ED50 (Rattus norvegicus [6]): ~0.0215 mg/kg

Structure (SMILES): Cc1cc(/C=C/c2ccccc2OCC(O)CNC2CC2)on1 (stereo not given)
- Relative potency (Rattus norvegicus [1]): ~3.5
- Relative potency (Rattus norvegicus [2]): 15.4
- Relative potency (Rattus norvegicus [3]): ~2.2
- Relative potency (Rattus norvegicus [7]): 0.8
- ED20 (Rattus norvegicus [4]): ~1.47 mg/kg
- ED20 (Rattus norvegicus [5]): ~21.5 mg/kg
- ED50 (Rattus norvegicus [8]): 0.63 mg/kg
- ED50 (Rattus norvegicus [6]): 0.0091 mg/kg

Structure (SMILES): CC(C)NCC(O)COc1ccccc1/C=C/c1cc(Cl)no1 (stereo not given)
- Relative potency (Rattus norvegicus [1]): 7.6
- Relative potency (Rattus norvegicus [2]): 3
- ED20 (Rattus norvegicus [9]): 0.68 mg/kg
- ED20 (Rattus norvegicus [5]): > 21.5 mg/kg
- ED50 (Rattus norvegicus [6]): 0.0464 mg/kg

Structure (SMILES): COCc1cc(/C=C/c2ccccc2OCC(O)CNC2CC2)on1 (stereo not given)
- Relative potency (Rattus norvegicus [1]): ~5.2
- Relative potency (Rattus norvegicus [2]): ~14
- Relative potency (Rattus norvegicus [3]): ~4.8
- Relative potency (Rattus norvegicus [7]): 0.6
- ED20 (Rattus norvegicus [4]): ~1 mg/kg
- ED20 (Rattus norvegicus [5]): ~10 mg/kg
- ED50 (Rattus norvegicus [8]): 0.73 mg/kg
- ED50 (Rattus norvegicus [6]): ~0.01 mg/kg

Structure (SMILES): CCc1cc(/C=C/c2ccccc2OCC(O)CNC(C)C)on1.Cl (stereo not given)
- Relative potency (Rattus norvegicus [1]): 12.7
- Relative potency (Rattus norvegicus [2]): ~6.5
- Relative potency (Rattus norvegicus [3]): 5.1
- ED20 (Rattus norvegicus [4]): 0.41 mg/kg
- ED20 (Rattus norvegicus [5]): 9.38 mg/kg
- ED50 (Rattus norvegicus [6]): ~0.0215 mg/kg

Structure (SMILES): Cc1cc(/C=C/c2ccccc2OCC(O)CNC(C)(C)C)on1.Cl (stereo not given)
- Relative potency (Rattus norvegicus [1]): 13
- Relative potency (Rattus norvegicus [2]): 15.9
- Relative potency (Rattus norvegicus [3]): 3.3
- Relative potency (Rattus norvegicus [7]): 3.9
- ED20 (Rattus norvegicus [4]): 0.4 mg/kg
- ED20 (Rattus norvegicus [5]): 14.5 mg/kg
- ED50 (Rattus norvegicus [8]): 0.12 mg/kg
- ED50 (Rattus norvegicus [6]): 0.0088 mg/kg

Structure (SMILES): Cc1cc(C=Cc2ccccc2OCC(O)CNC(C)(C)C)no1.Cl (stereo not given)
- Relative potency (Rattus norvegicus [1]): ~2.4
- Relative potency (Rattus norvegicus [2]): 10.8
- Relative potency (Rattus norvegicus [3]): ~2.2
- ED20 (Rattus norvegicus [4]): ~2.15 mg/kg
- ED20 (Rattus norvegicus [5]): ~21.5 mg/kg
- ED50 (Rattus norvegicus [6]): 0.013 mg/kg

Structure (SMILES): CCc1cc(/C=C/c2ccccc2OCC(O)CNC(C)(C)C)on1.Cl (stereo not given)
- Relative potency (Rattus norvegicus [1]): 5.6
- Relative potency (Rattus norvegicus [2]): ~6.5
- ED20 (Rattus norvegicus [4]): 0.93 mg/kg
- ED20 (Rattus norvegicus [5]): > 21.5 mg/kg
- ED50 (Rattus norvegicus [6]): ~0.0215 mg/kg

Structure (SMILES): COCc1cc(/C=C/c2ccccc2OCC(O)CNC(C)C)on1.Cl (stereo not given)
- Relative potency (Rattus norvegicus [1]): ~5.2
- Relative potency (Rattus norvegicus [2]): 21.9
- Relative potency (Rattus norvegicus [3]): 2.6
- Relative potency (Rattus norvegicus [7]): 0.8
- ED20 (Rattus norvegicus [4]): ~1 mg/kg
- ED20 (Rattus norvegicus [5]): 18.2 mg/kg
- ED50 (Rattus norvegicus [8]): 0.61 mg/kg
- ED50 (Rattus norvegicus [6]): 0.0064 mg/kg

Structure (SMILES): COCc1cc(/C=C/c2ccccc2OCC(O)CNC(C)(C)C)on1.Cl (stereo not given)
- Relative potency (Rattus norvegicus [1]): ~6.5
- Relative potency (Rattus norvegicus [2]): 18.9
- Relative potency (Rattus norvegicus [3]): ~2.2
- Relative potency (Rattus norvegicus [7]): 2.2
- ED20 (Rattus norvegicus [4]): ~0.8 mg/kg
- ED20 (Rattus norvegicus [5]): ~21.5 mg/kg
- ED50 (Rattus norvegicus [8]): 0.21 mg/kg
- ED50 (Rattus norvegicus [6]): 0.0074 mg/kg

Structure (SMILES): C#CC(C)(C)NCC(O)COc1ccccc1/C=C/c1cc(C)no1.Cl (stereo not given)
- Relative potency (Rattus norvegicus [1]): 4.2
- Relative potency (Rattus norvegicus [2]): ~2.1
- Relative potency (Rattus norvegicus [3]): ~1
- ED20 (Rattus norvegicus [4]): ~1.25 mg/kg
- ED20 (Rattus norvegicus [5]): ~46.4 mg/kg
- ED50 (Rattus norvegicus [6]): ~0.0681 mg/kg

Structure (SMILES): Cc1cc(/C=C/c2ccccc2OCC(O)CNC(C)C)no1.Cl (stereo not given)
- Relative potency (Rattus norvegicus [1]): ~2.4
- Relative potency (Rattus norvegicus [2]): 41.2
- Relative potency (Rattus norvegicus [3]): 1
- ED20 (Rattus norvegicus [4]): ~2.15 mg/kg
- ED20 (Rattus norvegicus [5]): ~46.4 mg/kg
- ED50 (Rattus norvegicus [6]): 0.0034 mg/kg

Structure (SMILES): CC(C)(C)NCC(O)COc1ccccc1/C=C/c1cc(C(C)(C)C)no1.Cl (stereo not given)
- Relative potency (Rattus norvegicus [2]): ~6.5
- ED20 (Rattus norvegicus [4]): > 1 mg/kg
- ED20 (Rattus norvegicus [5]): > 46.4 mg/kg
- ED50 (Rattus norvegicus [6]): ~0.0215 mg/kg

Structure (SMILES): CC(CCc1ccccc1)NCC(O)c1ccc(O)c(C(N)=O)c1 (stereo not given) [LABETALOL]
- Relative potency (Rattus norvegicus [1]): 1
- Relative potency (Rattus norvegicus [2]): 1
- Relative potency (Rattus norvegicus [3]): 1
- Relative potency (Rattus norvegicus [7]): 1
- ED20 (Rattus norvegicus [4]): 5.2 mg/kg
- ED20 (Rattus norvegicus [5]): 47.7 mg/kg
- ED50 (Rattus norvegicus [8]): 0.47 mg/kg
- ED50 (Rattus norvegicus [6]): 0.14 mg/kg
